# Measured values as given in ChEMBL document CHEMBL1137569, “Pharmacomodulations around the 4-oxo-1,4-dihydroquinoline-3-carboxamides, a class of potent CB2-selective cannabinoid receptor ligands: consequences in receptor affinity and functionality” (J Med Chem, 2007).
# Key:
# [1] = target: Cannabinoid receptor 1 (Homo sapiens) (UniProt P21554); assay: Displacement of [3H]SR-141716A from human CB1 receptor expressed in CHO cells at 10 uM; format: cell-based
# In short: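 Single-concentration (10 µM) competition screen on membranes from CHO cells expressing hCB1, with [3H]SR-141716A as radioligand. Read-out is percent displacement of the radioligand from its binding site.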
# Cannabinoid receptor 2 [2] = target: T1, Cannabinoid receptor 2 (Homo sapiens, UniProt P34972); assay: Inhibition of human CB2 receptor expressed in CHO cells; format: cell-based
# Cannabinoid receptor 2 [3] = target: T1, Cannabinoid receptor 2; assay: Displacement of [3H]CP-55940 from human CB2 receptor expressed in CHO cells; format: cell-based; set-up: concentration or dose not given beside the values
# In short: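 Competitive radioligand binding on membranes from CHO cells expressing hCB2, with [3H]-CP-55,940 as tracer. Compounds were first screened at 10 µM. Ki at CB2 was then determined for those displacing more than 60% of specific binding.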
# Cannabinoid receptor 2 [4] = target: T1, Cannabinoid receptor 2; assay: Displacement of [3H]SR-141716A from human CB2 receptor expressed in CHO cells at 10 uM; format: cell-based
# Cannabinoid receptor 2 [5] = target: T1, Cannabinoid receptor 2; assay: Activity at human CB2 receptor expressed in CHO cells assessed as stimulated [35S]GTP-gamma-S binding relative to control; format: functional, cell-based; set-up: concentration or dose not given beside the values
# T1 sequence (P34972 whole entry): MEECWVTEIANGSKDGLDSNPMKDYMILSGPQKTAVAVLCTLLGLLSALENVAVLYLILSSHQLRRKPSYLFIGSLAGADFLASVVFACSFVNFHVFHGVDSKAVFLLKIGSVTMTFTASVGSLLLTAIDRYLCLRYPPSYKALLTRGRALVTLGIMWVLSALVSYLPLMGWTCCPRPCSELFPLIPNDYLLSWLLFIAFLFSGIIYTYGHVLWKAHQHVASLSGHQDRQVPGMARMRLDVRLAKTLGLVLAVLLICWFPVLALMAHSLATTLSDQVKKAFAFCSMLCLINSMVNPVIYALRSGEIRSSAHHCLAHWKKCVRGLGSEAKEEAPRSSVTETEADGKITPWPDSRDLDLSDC
# Sequence of Cannabinoid receptor 1 (Homo sapiens) (P21554 whole entry): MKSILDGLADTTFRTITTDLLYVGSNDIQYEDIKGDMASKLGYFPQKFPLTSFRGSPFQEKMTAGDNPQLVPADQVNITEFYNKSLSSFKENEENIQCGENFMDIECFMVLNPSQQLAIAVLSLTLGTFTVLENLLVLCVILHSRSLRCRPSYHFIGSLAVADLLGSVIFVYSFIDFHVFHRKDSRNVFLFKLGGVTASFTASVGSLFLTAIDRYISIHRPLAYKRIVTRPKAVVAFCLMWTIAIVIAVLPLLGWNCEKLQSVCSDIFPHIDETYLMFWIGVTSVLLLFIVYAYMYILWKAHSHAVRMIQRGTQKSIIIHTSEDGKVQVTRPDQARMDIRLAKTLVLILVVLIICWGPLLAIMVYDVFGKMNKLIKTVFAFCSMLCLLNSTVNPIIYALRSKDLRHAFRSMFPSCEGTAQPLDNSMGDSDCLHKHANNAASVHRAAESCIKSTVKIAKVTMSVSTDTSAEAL
Compound,Activity [1],Ki (Cannabinoid receptor 2 [2]),Activity (Cannabinoid receptor 2 [3]),Activity (Cannabinoid receptor 2 [4]),Activity (Cannabinoid receptor 2 [5])
CCCCCn1cc(C(=O)c2cccc3ccccc23)c(=O)c2ccccc21,56%,154 nM,97%,–,–
O=C(c1cn(Cc2ccc(F)cc2)c2ccccc2c1=O)c1cccc2ccccc12,–,225 nM,112%,70%,–
CCCCCn1cc(NC(=O)CCc2ccccc2)c(=O)c2ccccc21,–,1130 nM,83.4%,–,183%
CCCCCn1cc(C(=O)NC23CC4CC(C)(CC(C)(C4)C2)C3)c(=O)c2cc(Cl)ccc21,–,54.6 nM,86.7%,–,49.6%
CC12CC3CC(C)(C1)CC(NC(=O)c1cn(Cc4ccc(F)cc4)c4ccccc4c1=O)(C3)C2,–,83.4 nM,93.2%,–,157%
CC12CC3CC(C)(C1)CC(NC(=O)c1cn(CCc4ccccc4)c4ccccc4c1=O)(C3)C2,–,333 nM,95.8%,–,141%
CC12CC3CC(C)(C1)CC(NC(=O)c1cn(CCCc4ccccc4)c4ccccc4c1=O)(C3)C2,–,160 nM,101%,–,98.8%
CCCCCn1cc(C(=O)NC23CC4CC(C)(CC(C)(C4)C2)C3)c(=S)c2ccccc21,–,18.2 nM,95.7%,–,65.6%
CCCCCn1c(C)c(C(=O)NC23CC4CC(C)(CC(C)(C4)C2)C3)c(=O)c2ccccc21,–,200 nM,96.7%,–,128%
